DENV2 CPE rescue = DENV2-induced cell death inhibition. 350,000 compounds, 1.7% hits. DENV2-infected cells, cytopathic effect rescue, plate reader. AID 651640. CPE inhibition, % at 9.99 µM; in the data active = CPE inhibition above about 20%, passing the limit was not always enough; inconclusive = no clear call, values can overlap the other calls; tested in BHK-21 cells;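 note: 0% = median of neutral control wells and 100% = median of positive control wells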
E-selectin induc = induces E-selectin expression in human endothelial cells; activation, % at 7.58 µM; HUVEC E-selectin immunofluorescence imaging; normalized: neutral wells 0, TNF-alpha wells 100; P16581; 260,000 compounds, 0.37% hits;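 active = mean E-selectin-positive cell signal at least 10% of the positive control, reached in at least 60% of replicates, without over 20% cell loss; inconclusive = no rule given, readout overlaps actives, possibly toxicity-flagged; inactive = the rest, including those meeting only one limit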
Target sequence (P16581 whole entry, looked up): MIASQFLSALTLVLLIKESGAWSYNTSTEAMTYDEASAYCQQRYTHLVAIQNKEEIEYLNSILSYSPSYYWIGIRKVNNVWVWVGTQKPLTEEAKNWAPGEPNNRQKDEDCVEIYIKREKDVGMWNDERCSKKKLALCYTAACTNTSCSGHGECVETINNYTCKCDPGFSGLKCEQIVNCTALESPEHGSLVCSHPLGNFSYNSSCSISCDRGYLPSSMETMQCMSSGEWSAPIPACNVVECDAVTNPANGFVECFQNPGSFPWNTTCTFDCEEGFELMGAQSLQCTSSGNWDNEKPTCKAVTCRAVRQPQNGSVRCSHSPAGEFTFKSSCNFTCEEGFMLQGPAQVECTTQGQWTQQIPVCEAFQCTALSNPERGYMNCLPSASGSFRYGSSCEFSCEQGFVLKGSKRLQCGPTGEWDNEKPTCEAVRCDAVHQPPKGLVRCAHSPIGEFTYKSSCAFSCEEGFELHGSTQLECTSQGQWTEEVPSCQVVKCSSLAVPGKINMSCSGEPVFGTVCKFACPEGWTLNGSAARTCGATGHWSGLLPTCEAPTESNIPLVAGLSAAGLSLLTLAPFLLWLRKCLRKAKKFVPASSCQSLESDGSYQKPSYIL
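Assay system: HUVEC primary endothelial cells. Input: 3,000 HUVEC seeded per well. Doses: one compound dose added by pin transfer. Read-out basis: % PE-positive cells. Benchmarks: TNF-alpha high, DMSO low. Detection: immunofluorescence imaging. Buffer or medium: EGM-2, gelatin.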
miR122 inh = miR-122 inhibition in Huh7 cells; AID 602342; 340,000 compounds, 0.3% hits; activation (reporter increase), % at 12.5 µM; Huh7 miR-122 Renilla luciferase sensor, 48 h; neutral wells = 0, positive control = 100;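 active = mean replicate activation score at least 90 and every replicate individually at or above 90; inconclusive = only one of the two criteria met; inactive = neither criterion met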;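 note: higher luciferase means less miR-122 activity so hits act as miR-122 inhibitors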
Cneo AK release = causes C. neoformans cell lysis; adenylate kinase release luminescence, 4 h; normalised: neutral wells 0, clomiphene wells 100; lysis activity, % at 15 µM; 360,000 compounds, 0.2% hits;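 active = mean lysis activity across replicates of at least 80%, whatever share of replicates individually reach that level; inactive = mean lysis activity below 80%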
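Test system: log-phase Cryptococcus neoformans yeast cells. Input: 5 × 10^6 yeast cells/mL. Medium: fresh YPD growth medium. Doses: single dose. Incubation: static 4 h at 37 °C with compound, 1 h detection. Measured by: luminescent adenylate kinase detection reagent. Read-out: signal increase indicating cell lysis. Benchmarks: Clomiphene.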
Ecoli rRNA inh = selective bacterial rRNA inhibition in E. coli. GFP signal change (wild-type ribosome), % (no concentration beside the values). 350,000 compounds, 1.6% hits. E. coli WT GFP vs humanized-ribosome RFP mutants, fluorescence, 24 h; stronger effect = lower value; DMSO median 0, no signal -100;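 active = significant combined selectivity score with lowered wild-type GFP, culture density cut under 30%, mutant RFP and density less affected; inactive = any of these conditions unmet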
HepG2 tox = cytotoxic compounds in HepG2 cells | AID 743480 | 30 tested, under 10 active | shares compounds with Ecoli rRNA inh | activity change, negative = cytotoxicity, unspecified at 26 µM | HepG2 viability, ATP luminescence, 72 h;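 active = compounds whose fitted half-maximal signal-loss concentration is at most twice their highest valid dose; inconclusive = flat curve with 30 to 70% signal loss, or poor fit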
AID977621 = wild-type E. coli growth inhibition versus H69 humanized strain – H69 mutant RFP, wild-type GFP, cherry-pick, dose response | shares compounds with Ecoli rRNA inh | activity change, negative = inhibition at 50 µM | fluorescence, 24 h | 1,900 tested, under 10 active;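 active = Wild-type ribosome reporter drop at least double the humanized mutant ribosome reporter drop, growth loss under a set limit; inconclusive = no clear call, values can overlap the other calls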;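 note: wild-type GFP and H69 mutant RFP strains grown together 50/50 in each well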
AID977628 = E. coli growth inhibition, wild-type GFP versus h24 humanized RFP strain, dose response, h24 mutant RFP vs wild-type GFP, cherry-pick. shares compounds with Ecoli rRNA inh. E. coli WT GFP strain growth, fluorescence, 24 h. activity change, negative = inhibition at 50 µM. 1,900 tested, under 10 active;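 active = compound lowering the normal-ribosome reporter at least twice as much as the humanized-ribosome reporter, growth loss under a set limit; inconclusive = no clear call, values can overlap the other calls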;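 note: wild-type GFP and h24 humanized RFP strains co-cultured 1 to 1 per well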
An asterisk follows results filed as active; ? = inconclusive; nt = no result shown; ! = not confirmed by another sample; [ ] = another dose, or the depositor's remark. Rows were chosen to be rich in hits. Some 3.1% of all compounds tested hit in one or more screens of this group.

SMILES | DENV2 CPE rescue | E-selectin induc | miR122 inh | Cneo AK release | Ecoli rRNA inh | AID977621 | AID977628 | others
CN1CCN(C(=O)c2cc3nc(-c4ccco4)cc(C(F)(F)F)n3n2)CC1 | 1 | nt | nt | nt | -27* | -9.9 | -4.4
CC(C)(C)N(Cc1ccccc1)C(=O)COC(=O)Cn1cnc2ccccc2c1=O | -6 | 0 | nt | nt | -32* | -1.2 | -2.9
COc1ccccc1NC(=O)CN1CCN(CC(=O)Nc2ccccc2Cl)CC1 | -2 | 0 | -5 | 1 | 13 | nt | nt
O=C(Nc1ccc2nc(-c3ccccc3)[nH]c2c1)c1cccs1 | nt | nt | 15 | -2 | -32* | -9 | nt
C[C@H](CO)N1C[C@H](C)[C@H](CN(C)S(=O)(=O)c2ccc(F)cc2)Oc2ncc(C#CC(C)(C)O)cc2C1=O | 0 | 0 | 2[16.7 µM] | 7 | -2 | nt | nt
COc1ccc(-c2noc(=O)n2Cc2ccccc2Cl)cc1 | 3 | nt | 0 | 0 | -15* | nt | 0.49
C[C@H]1CCCCO[C@H](CN(C)C)[C@@H](C)CN([C@@H](C)CO)C(=O)c2cc(NC(=O)Nc3cccc4ccccc34)ccc2O1 | ? | 0 | 23[16.7 µM] | 38 | 0 | -9.3 | ?
C/C=C/c1ccc([C@H]2[C@H](CO)N(S(=O)(=O)Cc3ccccc3)C23CN(C(=O)C2CC2)C3)cc1 | nt | nt | nt | nt | 3 | nt | nt
COC(=O)c1cc2c(c3c4cc(OC)ccc4n(C(=O)c4ccccc4)c13)C(=O)N(Cc1ccco1)C2 | -2 | 1 | nt | nt | -14* | 0.15 | -7.4
Nc1[nH]n2c(=O)cc(-c3ccccc3)nc2c1N=Nc1ccccc1 | nt | nt | -4 | 0 | nt | nt | nt
COc1cccc(C(=O)C2CCCN(C/C=C/c3ccccc3OC)C2)c1 (stereo not drawn) | -1 | nt | -4 | 1 | -29* | ? | ?
O=C(NCCc1ccc(O)cc1)c1[nH]c(C(F)(F)F)nc1-c1ccccc1 | 1 | 3 | 6 | 3 | -23* | -2.2 | ?
O=C1CCCc2c1nc(-c1ccc([N+](=O)[O-])cc1)n2O | -1 | 4 | nt | nt | -18* | ? | ?
C[C@@H]1CCCCO[C@H](CN(C)C(=O)CCCN(C)C)[C@H](C)CN([C@@H](C)CO)C(=O)c2cc(NC(=O)Nc3cccc4ccccc34)ccc2O1 | 0 | 0 | 18[16.7 µM] | 3 | -36* | nt | nt | HepG2 tox=15
CN(C)C(=O)c1cccc(-c2ccc([C@@H]3[C@H](CO)N4C(=O)CN(C(=O)C5CCCC5)C[C@@H]34)cc2)c1 | 19 | -1 | nt | nt | 2 | nt | nt
CCOc1ccc(NC(=O)CNC(=O)c2ccc(OC)c(OC)c2)cc1 | nt | nt | 5 | -1 | nt | nt | nt
O=C(NCc1cccnc1)C1CCN(S(=O)(=O)c2cc([N+](=O)[O-])ccc2Cl)CC1 | 7 | nt | 1 | 3 | -3.1* | -8.1 | -13
CNC[C@H]1Oc2ncccc2C(=O)N(C)C[C@H]1C | nt | nt | nt | nt | 2 | nt | nt
Cc1ccccc1CN1CCN(S(C)(=O)=O)CC1 | nt | nt | -7 | -2 | 2 | nt | nt
O=C(CCCn1c(=O)oc2ccccc21)Nc1ccccc1 | -1 | 0 | 5 | -1 | 1 | nt | nt
O=C(C[C@@H]1CC[C@H](NC(=O)Cc2ccccn2)[C@H](CO)O1)NCCCN1CCOCC1 | -3 | 0 | nt | 2 | 2 | nt | nt
COC(=O)c1cc(S(=O)(=O)NCc2ccc3c(c2)OCO3)cn1C | -4 | nt | 14 | 2 | -13* | -4.9 | -6.9
CC(=O)N(C[C@@H]1[C@@H](c2ccc(C3=CCCC3)cc2)[C@@H](CO)N1CC1CC1)C(C)C | 9 | 0 | nt | nt | 2 | nt | nt
COC(=O)c1cc2c(c3c4cc(F)ccc4n(S(=O)(=O)c4ccccc4)c13)C(=O)N(Cc1ccco1)C2 | 17 | 0 | nt | nt | -18* | -2.1 | ?
O=C(O)c1cc([N+](=O)[O-])ccc1NCc1ccccc1 | -7 | 0 | nt | nt | -25* | nt | nt | HepG2 tox=13
SMILES | DENV2 CPE rescue | E-selectin induc | miR122 inh | Cneo AK release | Ecoli rRNA inh | AID977621 | AID977628 | others
Cc1ccc(Cc2c(-c3ccc(C#N)cc3)nc3ccc(Br)cn23)cc1 | -5 | nt | 2 | 2 | -28* | 9 | 2.9
Cn1cc(CN(CCO)Cc2cccs2)c(-c2cccc(Cl)c2)n1 | -2 | nt | nt | 0 | -31* | 5.9 | -12
Cc1ccc(NCC(=O)c2ccc(C)cc2)cc1 | -8 | 0 | 6 | 2 | -18* | -10 | -2.9
Cc1ccc2nc(N(CCN(C)C)C(=O)C3CCN(S(=O)(=O)c4cccs4)CC3)sc2c1 | ? | nt | 2 | 2 | -11* | ? | nt
NCC[C@H]1CC[C@@H](NC(=O)C2CCCC2)[C@H](CO)O1 | -3 | 1 | 0[16.7 µM] | -5 | 1 | nt | nt
Cc1ccc(S(=O)(=O)N2CCN(Cc3ccccc3)CC2)cc1 | 1 | 0 | 1 | -1 | -1 | nt | nt
C[C@@H]1CN([C@H](C)CO)C(=O)c2cc(NC(=O)C3CCCCC3)ccc2O[C@@H](C)CCCCO[C@@H]1CN(C)C(=O)c1ccncc1 | nt | 0 | 3[16.7 µM] | nt | 4 | nt | nt
O=C(Nc1ccc(Cl)cc1)N[C@H]1CC[C@H](CCn2cc(C3(O)CCCC3)nn2)O[C@@H]1CO | 2 | -1 | -18[16.7 µM] | -1 | -4 | nt | nt
COc1cccc(S(=O)(=O)N[C@H]2CC[C@@H](CCn3cc(-c4ccccn4)nn3)O[C@H]2CO)c1 | -2 | 0 | nt | 0 | -2 | nt | nt
Cc1ccc(C2NC(c3ccc(C)cc3)C(C)C(=O)C2C)cc1 (stereo not drawn) | 1 | 0 | nt | nt | -27* | -11 | -5.2
C[C@@H]1CN([C@@H](C)CO)C(=O)c2cccc(NC(=O)c3nc4ccccc4s3)c2O[C@@H]1CN(C)CC1CC1 | 5 | 0 | -3[16.7 µM] | 12 | -28*! | -4.4 | -10
CCn1c(-c2ccccc2Cl)nn(CC(=O)Nc2ccccc2OC)c1=S | nt | nt | nt | -3 | -21* | -16 | nt
C[C@@H]1CN([C@@H](C)CO)C(=O)Cc2cc(NC(=O)CCC(F)(F)F)ccc2O[C@H]1CN(C)S(=O)(=O)c1ccccc1 | -2 | 0 | -8[16.7 µM] | -2 | -3 | nt | nt
O=[N+]([O-])c1ccc2c(c1)C(N1CCN(CCO)CC1)Cc1ccc(F)cc1S2 (stereo not drawn) | 16 | 0 | -6 | 0 | -2 | nt | nt

Screening results: PubChem, Broad Institute
